According to ChEMBL document CHEMBL4145455, “Design, synthesis and evaluation of novel phenyl propionamide derivatives as non-nucleoside hepatitis B virus inhibitors” (Eur J Med Chem, 2018):

Tests used:
[1] = Cytotoxicity against human HepG2(2.2.15) cells assessed as reduction in cell viability after 72 hrs by MTT assay; format: cell-based
Outline: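 Confluent HepG2 2.2.15 cells exposed to graded compound concentrations for 72 h alongside untreated controls on each plate; viability by MTT uptake, absorbance 490 nm relative to untreated cells; CC50 = concentration killing 50% of cells. Three replicates.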

Hepatitis B virus [2] = assay: Antiviral activity against HBV infected in human HepG2(2.2.15) cells assessed as inhibition of viral DNA replication at 20 uM after 6 days by RT-PCR method relative to control; format: functional; conditions: HepG2 2.2.15, 144 h
Outline: (§1)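 HepG2 2.2.15 cells (stable HBV genome; DMEM, 10% FBS, G418 0.38 mg/mL) seeded 2×10^5/well, recovered 24 h, then compound in assay medium (single 20 or 4 μM, or dose series for IC50), medium changed every 2 days; after 6 days HBV DNA extracted and quantified by real-time PCR. Mean ± SD, ≥3 independent experiments in duplicate.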

Hepatitis B virus [3] = assay: Antiviral activity against HBV infected in human HepG2(2.2.15) cells assessed as inhibition of viral DNA replication after 6 days by RT-PCR method; format: functional, organism-based; conditions: HepG2 2.2.15, 144 h; outline: as §1
[4] = Selectivity index, ratio of CC50 for human HepG2(2.2.15) cells to IC50 for antiviral activity against HBV infected in human HepG2(2.2.15) cells assessed as inhibition of viral DNA replication; format: toxicity, cell-based; conditions: read-out: Ratio CC50/IC50
Outline: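 SI calculated as CC50 (72 h MTT, HepG2 2.2.15) divided by IC50 for inhibition of HBV DNA replication measured by real-time PCR.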

Hepatitis B virus [5] = assay: Antiviral activity against HBV infected in human […] cells assessed as inhibition of viral DNA replication at 100 uM after 72 hrs by RT-PCR method relative to control; format: functional
Outline: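 HepG2 cells (2×10^5/well) transfected overnight-plated, 24 h with plasmid carrying wild-type or rtL180M+rtM204V+rtT184L resistant HBV; after PBS wash, fresh medium with lamivudine 100 μM, entecavir 10 μM, or test compounds 1 μM (one at 10 μM) for 72 h; replicative intermediate HBV DNA measured by real-time PCR.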

Hepatitis B virus [6] = assay: Antiviral activity against lamivudine/entecavir resistant HBV harboring reverse transcriptase L180M/M204V/T184L mutant infected in human […] after 72 hrs by RT-PCR method; format: functional, organism-based
Outline: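 HepG2 cells (2×10^5 per well) were plated, incubated overnight, then transiently transfected for 24 h with a plasmid carrying the full HBV genome with rtL180M + rtM204V + rtT184L. Medium was discarded, cells washed with PBS, then treated across a dose range in fresh medium for 72 h. Intracellular HBV DNA replicative intermediate was quantified by real-time PCR. IC50 is 50% inhibition of DNA replication.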

[7] = Selectivity index, ratio of CC50 for human HepG2(2.2.15) cells to IC50 for antiviral activity against lamivudine/entecavir resistant HBV harboring reverse transcriptase L180M/M204V/T184L mutant infected in human HepG2(2.2.15) cells; format: toxicity, cell-based; conditions: read-out: Ratio CC50/IC50
Outline: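 SI = CC50/IC50. CC50 comes from HepG2 2.2.15 cells grown to confluence and treated for 72 h, with MTT absorbance at 490 nm relative to untreated cells, in triplicate. IC50 comes from mutant-plasmid-transfected HepG2 cells treated for 72 h, with HBV DNA measured by real-time PCR.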

Hepatitis B virus [8] = assay: Antiviral activity against HBV infected in human HepG2(2.2.15) cells assessed as inhibition of intracellular viral pregenomic RNA expression at 1 uM after 6 days by TRIzol reagent based RT-PCR method relative to control; format: functional; conditions: HepG2 2.2.15, 144 h
Outline: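 HepG2 2.2.15 cells at 6×10^5 per well treated 6 days at 1 μM; total cellular RNA extracted and intracellular HBV pgRNA quantified by real-time PCR.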

Hepatitis B virus [9] = assay: Antiviral activity against lamivudine/entecavir resistant HBV harboring reverse transcriptase L180M/M204V/T184L mutant infected in human HepG2 cells assessed as inhibition of viral DNA replication at 100 uM after 72 hrs by RT-PCR method relative to control; conditions: HepG2, 72 h

Nc1ccn([C@@H]2CS[C@H](CO)O2)c(=O)n1 [LAMIVUDINE]
CC50 at 72 h [1]: > 100 µM
inhibition at 20 µM (Hepatitis B virus [2]): 92.7%
IC50 (Hepatitis B virus [3]): < 100 nM
selectivity ratio [4]: > 1000
inhibition at 100 µM (Hepatitis B virus [5]): 94.3%
IC50 (Hepatitis B virus [6]): > 100 µM
selectivity ratio [7]: < 1
inhibition at 1 µM (Hepatitis B virus [8]): 0.81%
inhibition at 100 µM (Hepatitis B virus [9]): 19.4%
